Data: article PMC12062462 (Nature Communications, 2025)
Where a name gives a salt, the structure may show the parent alone.

Tests used:
L929 cells = test: Cell viability assay with or without zVAD; format: cell-based, mouse; details: for on-target apoptosis in cells (in words): L929, murine cells
[1] = system: HT29 cells (TNF-α-induced necroptosis); test: Necroptosis induction and inhibition assay in HT29; format: cell-based, human; details: for EC50: Homo sapiens, HT-29, read-out: EC50^HT29 against TNF-α-induced necroptosis, zVAD (20 μM), human TNF-α (40 ng/mL), Smac mimetic SM-164 (100 nM), CCK-8
[2] = system: L929 cells (TNF-α-induced necroptosis); test: Necroptosis induction and inhibition assay in L929; format: cell-based, mouse; details: for EC50: Mus musculus, L929, read-out: EC50^L929 against TNF-α-induced necroptosis, mouse TNF-α (20 ng/mL) and zVAD (10 μM), CCK-8
[3] = system: caspase 3 and caspase 8 cleavage in L929 cells; test: Western blot of caspase 3 and caspase 8 cleavage in L929 cells; format: cell-based, mouse; details: L929, 3 hours
In short: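 L929 cells in 12-well plates at about 80% confluency were exposed for 3 h to test compound, DMSO or medium, each with 10 µM zVAD. Cells were lysed at room temperature in a Triton X-100/Tris-based 1× SDS sample buffer and boiled 10 min. Proteins were run on 15% SDS-PAGE and blotted to PVDF. Membranes were blocked in 5% milk and probed for caspase 3 and caspase 8 cleavage overnight at 4 °C. Three independent experiments.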

[4] = system: panel of 379 human kinases; test: Selectivity profiling, Eurofins KinaseProfiler; format: biochemical; details: 379 kinases
[5] = target: panel of 379 human kinases (Homo sapiens, UniProt Q13882); test: Selectivity profiling, Eurofins KinaseProfiler; format: biochemical; details: read-out: inhibition rate against breast tumor kinase (BRK)
Chain of panel of 379 human kinases (Homo sapiens, UniProt Q13882) (Q13882 whole entry): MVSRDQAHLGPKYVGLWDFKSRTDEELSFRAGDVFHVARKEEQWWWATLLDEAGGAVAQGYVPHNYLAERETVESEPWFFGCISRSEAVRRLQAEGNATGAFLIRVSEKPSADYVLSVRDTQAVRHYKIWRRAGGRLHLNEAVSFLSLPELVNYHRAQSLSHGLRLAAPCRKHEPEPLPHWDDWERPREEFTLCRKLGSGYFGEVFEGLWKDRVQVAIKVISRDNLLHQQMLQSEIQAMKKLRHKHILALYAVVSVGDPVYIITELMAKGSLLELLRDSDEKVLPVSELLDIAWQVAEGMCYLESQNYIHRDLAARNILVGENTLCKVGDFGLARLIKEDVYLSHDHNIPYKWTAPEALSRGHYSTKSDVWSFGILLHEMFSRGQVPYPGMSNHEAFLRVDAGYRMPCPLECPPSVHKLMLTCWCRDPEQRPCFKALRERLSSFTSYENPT

[6] = target: panel of 379 human kinases (Homo sapiens, UniProt O43353); test: Selectivity profiling, Eurofins KinaseProfiler; format: biochemical; details: read-out: inhibition rate against RIPK2
Chain of panel of 379 human kinases (Homo sapiens, UniProt O43353) (O43353 whole entry): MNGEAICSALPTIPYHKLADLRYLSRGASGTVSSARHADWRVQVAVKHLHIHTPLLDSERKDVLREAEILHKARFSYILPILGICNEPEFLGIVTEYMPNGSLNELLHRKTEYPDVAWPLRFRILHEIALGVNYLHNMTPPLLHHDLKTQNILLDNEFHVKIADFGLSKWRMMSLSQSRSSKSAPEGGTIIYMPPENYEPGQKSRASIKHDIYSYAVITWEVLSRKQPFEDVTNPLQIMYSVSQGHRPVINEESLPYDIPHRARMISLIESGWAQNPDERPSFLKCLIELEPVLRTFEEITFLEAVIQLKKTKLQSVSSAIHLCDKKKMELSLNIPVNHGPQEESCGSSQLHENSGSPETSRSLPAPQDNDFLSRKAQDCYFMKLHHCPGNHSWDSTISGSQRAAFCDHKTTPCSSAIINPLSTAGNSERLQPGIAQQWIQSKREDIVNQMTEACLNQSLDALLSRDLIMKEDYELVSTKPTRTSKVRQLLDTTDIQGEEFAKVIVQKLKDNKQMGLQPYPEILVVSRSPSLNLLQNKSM

[7] = system: RIPK3 and MLKL phosphorylation in L929 cells; test: Western blot of RIPK3 and MLKL phosphorylation, L929; format: cell-based, mouse; details: L929, inhibitors at 3 and 10 µM, necroptosis induced for 3 hours
In short: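 L929 cells were grown in 6-well plates to about 80% confluency and given test compound or DMSO with zVAD (10 μM) for 1-2 h. Mouse TNF-α (20 ng/mL) was then added for 3 h. Cells were washed three times in cold PBS and lysed in 10 mM Tris-HCl pH 8.0, 1% SDS, 1 mM orthovanadate with protease and phosphatase inhibitors. Lysates were boiled for 10 min and stored at -80 °C. Phospho-RIPK3 and phospho-MLKL were immunoblotted after 10% SDS-PAGE and PVDF transfer.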

RIPK2 = RIPK2 (Homo sapiens, UniProt O43353); test: ADP-Glo kinase assay, RIPK2; format: biochemical
Chain of RIPK2 (O43353 1-310): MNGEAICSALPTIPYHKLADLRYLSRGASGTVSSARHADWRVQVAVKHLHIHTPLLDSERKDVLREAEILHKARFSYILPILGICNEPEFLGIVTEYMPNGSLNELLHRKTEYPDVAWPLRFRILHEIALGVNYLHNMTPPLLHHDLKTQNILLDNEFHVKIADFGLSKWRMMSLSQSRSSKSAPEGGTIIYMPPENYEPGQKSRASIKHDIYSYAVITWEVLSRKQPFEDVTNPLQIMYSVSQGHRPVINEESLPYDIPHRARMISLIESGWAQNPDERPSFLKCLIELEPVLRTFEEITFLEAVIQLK
In short: (§1)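 Human kinase domains were expressed in Sf-9 cells from baculovirus and purified by Ni-NTA then size exclusion: BRK 185-446 (C433T, C-terminal 6×His) and RIPK2 1-310 (C-terminal 10×His). Each was preincubated with test compound or DMSO in 40 mM Tris pH 7.5, 20 mM MgCl2, 0.1 mg/mL BSA. ATP was added to 20 µM final for 1 h at room temperature, and ADP was read by ADP-Glo luminescence.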

BRK kinase domain = BRK kinase domain (Homo sapiens, UniProt Q13882, C433T); test: ADP-Glo kinase assay, BRK; format: biochemical
Chain of BRK kinase domain (Q13882 185-446 C433T): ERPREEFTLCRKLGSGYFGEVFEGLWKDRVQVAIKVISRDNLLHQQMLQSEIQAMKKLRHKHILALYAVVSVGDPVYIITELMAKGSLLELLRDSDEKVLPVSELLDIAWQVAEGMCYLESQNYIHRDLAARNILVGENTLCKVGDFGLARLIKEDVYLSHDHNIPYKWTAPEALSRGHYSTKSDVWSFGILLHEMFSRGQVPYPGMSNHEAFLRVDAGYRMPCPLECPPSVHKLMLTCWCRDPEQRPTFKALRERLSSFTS
In short: as §1

RIPK3-RIPK1 interaction = RIPK3-RIPK1 interaction (Mus musculus, UniProt Q9QZL0); test: RIPK1 immunoprecipitation; format: cell-based; details: L929, 10 µM, 5 hours
Chain of RIPK3-RIPK1 interaction (Q9QZL0 whole entry): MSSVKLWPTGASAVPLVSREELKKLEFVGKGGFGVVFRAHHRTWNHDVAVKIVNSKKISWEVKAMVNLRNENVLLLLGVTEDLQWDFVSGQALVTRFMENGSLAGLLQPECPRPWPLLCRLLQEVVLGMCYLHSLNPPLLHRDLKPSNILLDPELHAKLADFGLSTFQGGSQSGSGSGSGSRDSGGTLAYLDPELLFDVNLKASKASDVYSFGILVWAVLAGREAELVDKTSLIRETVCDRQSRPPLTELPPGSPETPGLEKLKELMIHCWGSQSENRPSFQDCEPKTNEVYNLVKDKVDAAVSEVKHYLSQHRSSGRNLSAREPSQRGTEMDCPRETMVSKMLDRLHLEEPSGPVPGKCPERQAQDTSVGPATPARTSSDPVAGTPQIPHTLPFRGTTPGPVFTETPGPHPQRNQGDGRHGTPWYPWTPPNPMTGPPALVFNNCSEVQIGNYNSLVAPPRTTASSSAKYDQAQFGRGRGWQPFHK
In short: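 Lysates were cleared at 17,000 g for 15 min at 4 °C, and an input sample was kept. Lysate was incubated with anti-RIPK1 antibody on protein A/G magnetic beads for 2 h at 4 °C. Co-precipitated RIPK3 was detected by Western blot. Normalized quantification came from three independent experiments.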

[8] = system: caspase 3 activity in L929 cell lysates; test: Caspase 3 activity in L929 cell lysates; format: cell-based, mouse
In short: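 L929 cells were cultured 12 h in 12-well plates, then exposed to test compound or DMSO for 0, 1, 2, 3 or 4 h. Protein was measured by BCA. Lysate was incubated with Ac-DEVD-pNA overnight at 37 °C and read at A405 minus blank. Three experiments, each in triplicate.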

L929^RIPK3-/- cells = test: Cell viability assay with or without zVAD, L929 RIPK3 knockout; format: cell-based, mouse
In short: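 L929 cells were grown in MEM with 10% FBS. RIPK3 was knocked out by CRISPR/Cas9 (sgRNA against mouse RIPK3), and knockout was confirmed by sequencing and immunoblot. Knockout lines with or without re-expressed RIPK3 K51A or K51A/R69H were seeded at 10,000–20,000 cells/well and left to attach for 24 h. Cells were exposed to test compound alone or with zVAD for 18–20 h. Viability was read by CCK-8 (1–2 h, 37 °C, A450). Three experiments in triplicate; CC50 by nonlinear regression.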

[9] = system: RIPK3 and MLKL phosphorylation in HT29 cells; test: Western blot of RIPK3 and MLKL phosphorylation, HT29; format: cell-based, human; details: HT29, inhibitors at 3 and 10 µM, necroptosis induced for 3 hours
In short: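 HT29 cells were grown in 12-well plates to about 80% confluency and given test compound or DMSO with zVAD (20 μM) for 1-2 h. Necroptosis was then induced with human TNF-α (40 ng/mL) plus SM-164 (100 nM) for 3 h. Cells were washed three times in cold PBS and lysed for 10 min at room temperature in RIPA buffer with protease and phosphatase inhibitors and SDS loading buffer. Phospho-RIPK3 and phospho-MLKL were immunoblotted after 10% SDS-PAGE and PVDF transfer.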

Compound | concentration at which cleavage of caspases 8 and 3 is seen (Western blot) [3] [µM] | concentration at which caspase 3 is activated [8] [µM] | change of CC50 in the presence or absence of zVAD (L929 cells; L929) | EC50 [1] [nM] | EC50 [2] [nM] | RIPK3 and MLKL phosphorylation induced by TNF-α (Western blot) [7] | interaction between RIPK3 and RIPK1 (co-immunoprecipitation) (RIPK3-RIPK1 interaction) | change of CC50 between L929 and L929^RIPK3-/- cells (L929^RIPK3-/- cells) | activation of the apoptotic pathway: cleavage of caspase 8 and caspase 3 (Western blot) [3] | RIPK3 and MLKL phosphorylation induced by TNF-α (Western blot) [9] | also measured
CCC(C)c1nc2cc(-c3nn(C(C)(C)C)c4ncnc(N)c34)ccc2s1 (stereo not shown) [LK01004, 1-(tert-butyl)-3-(2-(sec-butyl)benzo[d]thiazol-5-yl)-1H-pyrazolo[3,4-d]pyrimidin-4-amine] | > 100 | – | do not change significantly in the presence or absence of zVAD | – | 3000 | – | – | – | – | – | RIPK3-independent cell killing (off-target toxicity) (L929 cells; L929): still exhibit a substantial portion of RIPK3-independent cell killing; on-target apoptosis in cells (in words) (L929 cells): do not induce on-target apoptosis
CC(C)(C)n1nc(-c2ccc3sc(C4CCCC4)nc3c2)c2c(N)ncnc21 [LK01005, 1-(tert-butyl)-3-(2-cyclopentylbenzo[d]thiazol-5-yl)-1H-pyrazolo[3,4-d]pyrimidin-4-amine] | > 100 | – | do not change significantly in the presence or absence of zVAD | – | 2100 | – | – | – | – | – | RIPK3-independent cell killing (off-target toxicity) (L929 cells; L929): still exhibit a substantial portion of RIPK3-independent cell killing; on-target apoptosis in cells (in words) (L929 cells): do not induce on-target apoptosis
CC(C)S(=O)(=O)c1ccc2nccc(Nc3ccc4sc(C5CCCC5)nc4c3)c2c1.Cl [LK01003, 2-cyclopentyl-N-(6-(isopropylsulfonyl)quinolin-4-yl)benzo[d]thiazol-5-amine hydrochloride] | – | > 50 | – | 850 | 3700 | effectively inhibit RIPK3 and MLKL phosphorylation | neither increase the interaction of RIPK3 with RIPK1 | remain largely unchanged | nor activate the apoptotic pathway | effectively inhibit RIPK3 and MLKL phosphorylation | S (35) score ([4]; 1 μM): approximately 0.005; S (35) score ([4]; 10 μM): approximately 0.03; number of kinases with over 65% inhibition rate ([4]; 10 μM): 12 kinases; inhibition at 1 µM [5]: > 65%; inhibition at 1 µM [6]: > 65%; IC50 (RIPK2): 48 nM; selectivity index (SI), RIPK2 over RIPK3 (RIPK2): 24; IC50 (BRK kinase domain): 248 nM; selectivity index (SI), BRK over RIPK3 (BRK kinase domain): 124
N#Cc1c(Oc2ccc(F)c(NC(=O)Cc3cccc(C(F)(F)F)c3)c2)ccc2nc(NC(=O)C3CC3)sc12 [TAK-632, N-(7-Cyano-6-(4-fluoro-3-(2-(3-(trifluoromethyl)phenyl)acetamido)phenoxy)benzo[d]thiazol-2-yl)cyclopropanecarboxamide, reference compound] | > 100 | – | – | – | – | – | – | – | – | – | –
CC[C@H](C)c1nc2cc(Nc3ccnc4ccc(S(=O)(=O)C(C)C)cc34)ccc2s1 [LK01001, (S)-2-(sec-butyl)-N-(6-(isopropylsulfonyl)quinolin-4-yl)benzo[d]thiazol-5-amine hydrochloride] | – | – | – | 4100 | 7000 | – | – | – | – | – | –

Further lines, with some results ahead:

concentration at which cleavage of caspases 8 and 3 is seen (Western blot) [3] [µM] | concentration at which caspase 3 is activated [8] [µM] | Compound | change of CC50 in the presence or absence of zVAD (L929 cells; L929) | EC50 [1] [nM] | EC50 [2] [nM] | RIPK3 and MLKL phosphorylation induced by TNF-α (Western blot) [7] | interaction between RIPK3 and RIPK1 (co-immunoprecipitation) (RIPK3-RIPK1 interaction) | change of CC50 between L929 and L929^RIPK3-/- cells (L929^RIPK3-/- cells) | activation of the apoptotic pathway: cleavage of caspase 8 and caspase 3 (Western blot) [3] | RIPK3 and MLKL phosphorylation induced by TNF-α (Western blot) [9] | also measured
> 10 | – | Cl.O=S1(=O)C=C(C2CC2)c2cc3nccc(Nc4ccc5sc(C6CCCC6)nc5c4)c3cc21 [LK01033, 8-((2-cyclopentylbenzo[d]thiazol-5-yl)amino)-3-cyclopropylthieno[2,3-g]quinoline 1,1-dioxide hydrochloride] | does not change significantly in the presence or absence of zVAD | 110 | 390 | – | – | – | – | – | –
0.1 | – | Cl.O=S1(=O)C=C(C2CC2)c2cc3nccc(Nc4ccc5scnc5c4)c3cc21 [Zharp-99, 8-(benzo[d]thiazol-5-ylamino)-3-cyclopropylthieno[2,3-g]quinoline 1,1-dioxide hydrochloride, reference compound] | – | 220 | 70 | – | – | – | – | – | difference of CC50 in the presence or absence of zVAD (L929 cells; L929): ~ 36 fold
– | > 50 | CC[C@@H](C)c1nc2cc(Nc3ccnc4ccc(S(=O)(=O)C(C)C)cc34)ccc2s1.Cl [LK01002, (R)-2-(sec-butyl)-N-(6-(isopropylsulfonyl)quinolin-4-yl)benzo[d]thiazol-5-amine hydrochloride] | – | 2000 | 4800 | effectively inhibit RIPK3 and MLKL phosphorylation | neither increase the interaction of RIPK3 with RIPK1 | remain largely unchanged | nor activate the apoptotic pathway | effectively inhibit RIPK3 and MLKL phosphorylation | –
– | > 50 | CC(C)S(=O)(=O)c1cc2c(Nc3ccc4sc(C5CCCC5)nc4c3)ccnc2cc1OCCO [LK01045, 2-((4-((2-cyclopentylbenzo[d]thiazol-5-yl)amino)-6-(isopropylsulfonyl)quinolin-7-yl)oxy)ethan-1-ol] | – | 160 | 610 | effectively inhibits RIPK3 and MLKL phosphorylation | neither increase the interaction of RIPK3 with RIPK1 | remain largely unchanged | nor activate the apoptotic pathway | effectively inhibits RIPK3 and MLKL phosphorylation | stronger potency compared to GSK'872 (EC50, HT29) ([1]; HT29 necroptosis): ~49 fold; stronger potency compared to LK01003 (EC50, HT29) ([1]; HT29 necroptosis): ~5 fold; stronger potency compared to GSK'872 (EC50, L929) ([2]; L929 necroptosis): approximately 6 fold; stronger potency compared to LK01003 (EC50, L929) ([2]; L929 necroptosis): approximately 6 fold
